Data set [1] deals with Hypoxia-inducible factor 1-alpha (Homo sapiens) (UniProt Q16665). Kind of data set: Inhibition of HIF1alpha protein level in human Hep3B cells after 12 hrs in hypoxic condition by Western blot analysis. It counts as cell-based. The method, boiled down: (§1)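 HCT116, A549, Hep3B and HeLa cells incubated 12 h under normoxia or hypoxia with or without indicated compound concentrations; nuclear extracts probed for HIF-1α by Western blot, blot reprobed for topoisomerase-I as loading control.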
Hypoxia-inducible factor 1-alpha (Homo sapiens), sequence (Q16665 whole entry, looked up): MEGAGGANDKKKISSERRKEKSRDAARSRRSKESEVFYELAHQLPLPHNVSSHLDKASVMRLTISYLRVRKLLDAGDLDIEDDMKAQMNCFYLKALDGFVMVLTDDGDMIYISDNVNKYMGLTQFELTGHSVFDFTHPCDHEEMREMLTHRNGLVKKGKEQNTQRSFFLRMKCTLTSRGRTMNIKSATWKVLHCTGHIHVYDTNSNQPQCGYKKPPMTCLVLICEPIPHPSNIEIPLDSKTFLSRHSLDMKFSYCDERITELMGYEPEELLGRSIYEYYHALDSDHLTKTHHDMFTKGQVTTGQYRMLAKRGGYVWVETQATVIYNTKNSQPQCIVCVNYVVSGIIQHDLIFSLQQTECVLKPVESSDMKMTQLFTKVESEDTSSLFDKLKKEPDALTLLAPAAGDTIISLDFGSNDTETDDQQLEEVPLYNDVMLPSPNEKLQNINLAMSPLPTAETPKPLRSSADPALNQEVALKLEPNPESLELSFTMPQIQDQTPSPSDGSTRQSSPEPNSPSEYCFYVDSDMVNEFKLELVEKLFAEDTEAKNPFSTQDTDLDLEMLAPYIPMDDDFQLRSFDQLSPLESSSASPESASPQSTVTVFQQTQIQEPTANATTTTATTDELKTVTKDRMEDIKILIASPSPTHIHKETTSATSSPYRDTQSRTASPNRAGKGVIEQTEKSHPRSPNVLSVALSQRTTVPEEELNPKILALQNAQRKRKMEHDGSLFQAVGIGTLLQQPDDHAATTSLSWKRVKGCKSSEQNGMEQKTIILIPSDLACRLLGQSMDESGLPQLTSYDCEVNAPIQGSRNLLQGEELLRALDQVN
For orientation: In western blotting, separated proteins are transferred to a membrane and probed.

Data set [2] shares this target. Kind of data set: Inhibition of HIF1alpha transcriptional activity in human Hep3B cells after 24 hrs in hypoxic condition by HRE-dual luciferase reporter gene assay. It counts as cell-based. The method, boiled down:
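Hep3B cells transiently co-transfected with pGL3-HRE-luciferase and pRL-CMV, after 24 h incubated under hypoxia with or without compound; luciferase activity measured after 24 h, ursolic acid as positive control; mean ± SD of three independent experiments.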

Data set [3] has as its system Hep 3B2. Kind of data set: Cytotoxicity against human Hep3B cells assessed as reduction in cell viability after 24 hrs in normoxic condition by MTT assay. It counts as cell-based. The method, boiled down: (§2)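 Hep3B viability by MTT assay after 24 h compound treatment under normoxia; table values are means, n=3.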
The target in data set [4] is Hypoxia-inducible factor 1-alpha (Homo sapiens) (UniProt Q16665). Kind of data set: Inhibition of HIF1alpha protein level in human HCT116 cells after 12 hrs in hypoxic condition by Western blot analysis. It is filed as cell-based. The method, boiled down: as §1
Data set [5] has the same target. Kind of data set: Inhibition of HIF1alpha protein level in human A549 cells after 12 hrs in hypoxic condition by Western blot analysis. It counts as cell-based. The method, boiled down: as §1
Data set [6] has the same target. Kind of data set: Inhibition of HIF1alpha protein level in human HeLa cells after 12 hrs in hypoxic condition by Western blot analysis. It is filed as cell-based. The method, boiled down:
as §1

Data set [7] shares this target. Kind of data set: Inhibition of HIF1alpha protein level in human Hep3B cells at 10 uM after 12 hrs in hypoxic condition by DAPI-staining based confocal laser scanning microscopic analysis. It is filed as cell-based. The method, boiled down: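 Hep3B cells given 10 μM compound for 12 h under hypoxia, fixed, stained with anti-HIF-1α (1:100) and Alexa Fluor 488 goat anti-mouse IgG, nuclei counterstained with DAPI; imaged by fluorescence microscopy with 40× objective.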

Data set [8] shares this target. Kind of data set: Inhibition of HIF1alpha in human Hep3B cells at 10 uM preincubated with 26S proteosome inhibitor MG132 followed by compound addition and measured after 12 hrs in hypoxic condition by Western blot analysis. It counts as cell-based. The method, boiled down:
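Proteasome inhibitor MG-132 (10 μM) added to Hep3B cells 30 min before compound (10 μM), then hypoxia for 12 h; nuclear HIF-1α detected by Western blot.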

Data set [9] addresses T1, 26S proteasome (Homo sapiens) (UniProt Q99460+P49721+P20618+P28074+P28062+P28065+P28072+O00487+P25786+P25787+P25788+P25789+P28066+P60900+O14818+Q8TAA3+P40306+A5LHX3+P49720+P28070+Q99436+Q16186+P35998+P62191+P43686+P62333+P17980+P62195+Q13200+O43242+O00232+O00231+Q15008+P51665+Q9UNM6+P55036+P48556+P60896). Kind of data set: Inhibition of 26S proteosome in human Hep3B cells grown under in hypoxic condition for 4 hrs assessed as downregulation of HIF1alpha level at 10 uM added together with cycloheximide and measured after up 45 mins post dose by Western blot analysis. It counts as cell-based. An outline of the steps: (§3)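 Hep3B cells kept under normoxia or hypoxia for 4 h, then cycloheximide (10 μM) and compound (10 μM) added to the medium; HIF-1α level detected by Western blot at 0, 15, 30 or 45 min after cycloheximide.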

The target in data set [10] is T1, 26S proteasome (Homo sapiens). Kind of data set: Inhibition of 26S proteosome in human Hep3B cells grown under in normoxic condition for 4 hrs assessed as downregulation of HIF1alpha level at 10 uM added together with cycloheximide and measured after up 45 mins post dose by Western blot analysis. It is filed as cell-based. An outline of the steps:
as §3

Data set [11] deals with Hep 3B2. Kind of data set: Downregulation of HIF1alpha mRNA expression in human Hep3B cells up to 10 uM after 12 hrs in hypoxic condition by RT-PCR analysis. It counts as functional, cell-based. The method, boiled down: (§4)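 Hep3B cells held under normoxia or hypoxia for 12 h with or without indicated compound concentrations; RNA isolated, reverse-transcribed and analysed by RT-PCR for HIF-1α and VEGF, GAPDH as loading control; mean ± SD of three independent experiments.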

Data set [12] deals with Hep 3B2. Kind of data set: Downregulation of HIF1alpha mRNA expression in human Hep3B cells up to 10 uM after 12 hrs in normoxic condition by RT-PCR analysis. It is filed as functional, cell-based. The method, boiled down: as §4
Data set [13] deals with Hypoxia-inducible factor 1-alpha (Homo sapiens) (UniProt Q16665). Kind of data set: Inhibition of HIFalpha in human Hep3B cells assessed as downregulation of VEGF mRNA expression up to 10 uM after 12 hrs in hypoxic condition by RT-PCR analysis. It is filed as cell-based. The method, boiled down:
as §4

For data set [14] the target is unchanged. Kind of data set: Inhibition of HIF1alpha protein level in human Hep3B cells after 12 hrs in normoxic condition by Western blot analysis. It counts as cell-based. An outline of the steps: as §1
For data set [15] the target is unchanged. Kind of data set: Inhibition of HIF1alpha protein level in human HCT116 cells after 12 hrs in normoxic condition by Western blot analysis. It is filed as cell-based. The method, boiled down:
as §1

Data set [16] has the same target. Kind of data set: Inhibition of HIF1alpha protein level in human A549 cells after 12 hrs in normoxic condition by Western blot analysis. It counts as cell-based. The method, boiled down: as §1
Data set [17] has the same target. Kind of data set: Inhibition of HIF1alpha protein level in human HeLa cells after 12 hrs in normoxic condition by Western blot analysis. It is filed as cell-based. An outline of the steps:
as §1

Data set [18] concerns Hep 3B2. Kind of data set: Effect on TOP1 protein level in human Hep3B cells after 12 hrs in hypoxic condition by Western blot analysis. It is filed as functional, cell-based. An outline of the steps: as §1
For data set [19], the system named is Hep 3B2. Kind of data set: Cytotoxicity against human Hep3B cells assessed as reduction in cell viability up to 30 uM after 24 hrs in normoxic condition by MTT assay. It counts as cell-based. To be noted: hep 3b2, 24 h. An outline of the steps: as §2
In general terms: Formazan colour is commonly taken as a measure of viable cells.

For data set [20], the system named is Hep 3B2. Kind of data set: Antiproliferative activity against human Hep3B cells assessed as reduction in EdU incorporation at 10 uM after 12 hrs in hypoxic condition by DAPI staining based inverted fluorescence microscopic method. It counts as functional, cell-based. The method, boiled down: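 Hep3B cells incubated 12 h with or without compound at 10 μM; EdU-labelled replicating cells examined by fluorescence microscopy, DNA counterstained with DAPI; percentage of EdU-positive cells compared with vehicle-treated cells.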

In data set [21] the test system is Hep 3B2. Kind of data set: Anticlonogenic activity against human Hep3B cells after 10 days by crystal violet staining based assay. It is filed as functional, cell-based. An outline of the steps: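 Hep3B cells exposed to compound at 0, 1, 3 and 10 μM for 12 h, then medium replaced with fresh medium and cells grown 10 d; colony formation imaged.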
The subject of another data set is HCT-116. Kind of data set: Effect on TOP1 protein level in human HCT116 cells after 12 hrs in hypoxic condition by Western blot analysis. It is filed as functional, cell-based. The method, boiled down:
as §1

The subject of a further data set is A549. Kind of data set: Effect on TOP1 protein level in human A549 cells after 12 hrs in hypoxic condition by Western blot analysis. It counts as functional, cell-based. An outline of the steps: as §1
In another data set the test system is HeLa. Kind of data set: Effect on TOP1 protein level in human HeLa cells after 12 hrs in hypoxic condition by Western blot analysis. It is filed as functional, cell-based. An outline of the steps: as §1

Each structure is given as a SMILES string. Calls of active or inactive are those of the source. The rule behind the calls is not given here.

A word on the IC50: it is the concentration that gives 50% inhibition.

On to `C[C@H]1[C@H](C)CC[C@]2(C(=O)O)CC[C@]3(C)C(=CC[C@@H]4[C@@]5(C)CC(=C\c6ccc(Cl)cc6)/C(=N\NC(=N)N)C(C)(C)[C@@H]5CC[C@]43C)[C@H]12`, for which the inhibition entry in [1], in [2], in data set [4], in [5] and in data set [6] was “Dose-dependent effect” in each case. Moreover, the concentration for half-maximal inhibition (IC50) in the data set with Hep 3B2 [3] is above 100 µM. The inhibition result in [7], in [8] and in [13] was “Active” in each case. For the same compound, the inhibition entry in [9], in [10], in [14], in data set [15], in data set [16] and in [17] was “inactive” in each case. Besides, the outcome in the data set with Hep 3B2 [11], in the data set with Hep 3B2 [12], in the data set on Hep 3B2 [18], in the data set on HCT-116, with A549 and in the data set on HeLa was inactive. Also, the values for the Activity entry with Hep 3B2 [19] and in the data set on Hep 3B2 [21] were “Non-Toxic” and “Dose-dependent effect”, respectively. In the data set with Hep 3B2 [20], the outcome was Active.

The values are drawn from ChEMBL document CHEMBL4368925, “Design, synthesis, and screening of novel ursolic acid derivatives as potential anti-cancer agents that target the HIF-1α pathway” (Bioorg Med Chem Lett, 2019).
